Compounds with a hit are over-represented: about 2.4% of the library has one in this group of screens.
MC4R barr agon – MC4R agonists recruiting beta-arrestin, primary screen, cell-based, luminescence, agonist arm of biased-ligand search. U2OS MC4R beta-arrestin complementation; percent of melanotan II response, DMSO zero. activation, % at 8.9 µM. 360,000 compounds, 0.98% hits. AID 540308, 2011;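 active = activation above a per-plate cutoff, the mean activation of sample wells on that plate plus 3 SD, cut at about 8% in these data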
aDG glyco act – activators of alpha-DG glycosylation, primary screen, uHTS, Pro5-aDG cells, AlphaScreen; alpha-DG glycosylation AlphaScreen (IIH6); 0% Pro5, 100% B10-LARGE cell signal; 360,000 compounds, 0.22% hits; AID 624168, 2012; activation, % at 10 µM;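 active = activation of at least 8% versus controls, or a plate z-score of at least 8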;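 also: Pro5 are CHO cells carrying HIG-tagged alpha-DG that lacks glycosylation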
TbMetRS inhib – T. brucei MetRS inhibitors, primary screen, biochemical, luminescence; methionyl-tRNA synthetase (Trypanosoma brucei brucei); purified T. brucei MetRS, ATP depletion, Kinase-Glo luminescence; inhibition, % at 11.9 µM; 360,000 compounds, 0.4% hits;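 active = inhibition above a per-plate cutoff of the control wells' mean inhibition plus 3 SD, cut at about 5.5% in these data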;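 also: 0% = DMSO wells median and 100% = median of wells with control inhibitor compound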
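assay system = parasite MetRS enzyme | timing = 15 min preincubation, 2 h reaction, all 25 °C | evaluation = percent inhibition relative to median high and low control wells | medium = HEPES buffer containing pyrophosphatase, BSA, spermine, DTT | compound = single dose, 11.9 µM final nominal, 0.9% final DMSO | detection = Kinase-Glo luminescence, ATP depletion format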
MC4R antagonist – MC4R antagonists of cAMP signaling, primary screen, cell-based, TR-FRET, antagonist arm of biased-ligand search; MC4R-expressing cells, MTII-stimulated cAMP, LANCE TR-FRET; AID 540295, 2011; 360,000 compounds, 0.48% hits; inhibition, % at 6.5 µM;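 active = inhibition above its plate's cutoff, the mean of tested wells on that plate plus 3 SD, cut at about 29% in these data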;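 also: 0% = Melanotan II alone and 100% = Melanotan II plus saturating MCL0020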
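System: U2OS cells stably expressing human melanocortin 4 receptor (MC4R). Reagent: Melanotan II challenge after compound preincubation. Doses: 6.5 µM. Times: 30-min compound, 1-h challenge, 1-h detection, room temperature. Measured by: TR-FRET with Eu-cAMP and labeled anti-cAMP, 671 nm. Replicates: singlicate.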
TAG inh – inhibitors of triacylglycerol accumulation, primary screen, cell-based, uHTS, fluorescence, H9c2; H9c2 cells, Nile Red lipid (TAG) fluorescence; cells loaded with 200 µM oleic acid; inhibition, % at 12.5 µM; 230,000 compounds, 0.66% hits; AID 651582, 2012;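 active = pattern-corrected inhibition of lipid staining of at least 50% with the nuclear-stain viability signal not falling by more than 50%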;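 also: 0% = DMSO wells and 100% = triacsin C control wells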
NTR1 ag – agonists of human NTR1, primary screen, imaging, U2OS cells, beta-arrestin-GFP, high content. Neurotensin receptor type 1 (Homo sapiens), P30989. NTR1-U2OS beta-arrestin-GFP spot imaging, agonist mode. activation, % at 20 µM. 330,000 compounds, 0.17% hits. AID 493036, 2011;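 active = activation at or above 40% of the spot to cytoplasm intensity ratio, with at least 20 cells analyzed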;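 also: 0% = DMSO without peptide and 100% = 100 nM NTR1 peptide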
Target sequence (P30989 whole entry, looked up): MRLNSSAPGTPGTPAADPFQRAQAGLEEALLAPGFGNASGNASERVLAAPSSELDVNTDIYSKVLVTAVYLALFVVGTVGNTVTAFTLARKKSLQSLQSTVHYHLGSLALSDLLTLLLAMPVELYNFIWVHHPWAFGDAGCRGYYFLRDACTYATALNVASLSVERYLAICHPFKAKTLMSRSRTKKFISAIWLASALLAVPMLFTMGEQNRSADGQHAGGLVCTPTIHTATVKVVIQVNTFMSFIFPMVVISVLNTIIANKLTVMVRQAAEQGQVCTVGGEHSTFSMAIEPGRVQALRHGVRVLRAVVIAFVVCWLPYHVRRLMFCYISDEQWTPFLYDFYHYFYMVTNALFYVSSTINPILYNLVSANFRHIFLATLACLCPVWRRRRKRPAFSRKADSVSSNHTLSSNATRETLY
An asterisk follows results filed as active; . = no result shown.

SMILES	MC4R barr agon	aDG glyco act	TbMetRS inhib	MC4R antagonist	TAG inh	NTR1 ag
N#Cc1cc(N)c(Nc2ccccc2)cc1C#N	-0.5	1.4	8.2*	-0.8	.	-0.1
CCOC(=O)[C@]12CCC=C1N(Cc1ccco1)C(=O)[C@H](CC(=O)NCc1cccc3ccccc13)C2	.	0.2	-0.1	.	.	.
Cc1c(CCOC(=O)C23CC4CC(CC(C)(C4)C2)C3)sc[n+]1CC(=O)c1ccccc1	9.3*	0.2	-0.5	-11.9	-1.6	36.8
COC(=O)c1ccc(NC(=O)CN(C)S(=O)(=O)c2ccc(OC)c(C)c2)cc1	8.3*	0.2	0.1	-0.1	.	0.2
CC1(C(=O)Nc2ccc3c(c2)OCCO3)CCC(=O)N1C1CC1 (centres undefined)	.	0.1	-0.1	.	.	.
CC1(C(=O)N2Cc3ccccc3C2)CCN1C(=O)C1(c2ccc(Cl)cc2)CC1 (centres undefined)	1.2	0.2	-0.9	6.9	-3.7	.
CCn1c(CCCOc2ccc(Cl)cc2Cl)nnc1SCC(=O)Nc1cccc(F)c1	9.8*	-0.2	0.5	5.5	.	7.3
CC(=O)Nc1cc(-c2ccccc2F)cn2c(-c3ccccc3)cnc12	8.3*	0.0	0.0	9.7	-8.1	.
CCOC(=O)[C@]12CCC=C1N(CCC1=CCCCC1)C(=O)[C@H](CC(=O)N1CCOCC1)C2	.	-0.1	-0.5	.	.	.
O=C(COc1ccccc1)Nc1ccc(CSc2ccccc2)cc1	10.4*	0.2	0.1	11.3	-6.6	-4.9
CC(C)(C)c1ccc(C(O)CCCN2CCC(C(O)(c3ccccc3)c3ccccc3)CC2)cc1 (centres undefined)	0.7	-0.5	-1.2	3.6	62.5*	24.6
CC1(C(=O)NS(=O)(=O)c2ccc(F)cc2F)CCN1C(=O)Cc1cccc2ccccc12 (centres undefined)	0.9	-0.2	-0.1	1.1	6.1	.
CC(=O)c1cccc(NC(=O)C2Cc3c(-c4cccc(F)c4)ccnc3O2)c1 (centres undefined)	-0.8	0.2	0.8	-7.1	-31.3	.
COc1ccc2nc(-c3ccccn3)[nH]c2c1	-1.4	0.1	-1.4	4.4	69.9*	0.9
CN(C)S(=O)(=O)c1ccc(NCC2COc3ccccc3O2)c([N+](=O)[O-])c1 (centres undefined)	-1.0	-0.6	0.0	15.4	.	14.4
Cc1ccc(-c2nc3ccccc3n2C(C(=O)NC(C)(C)C)C2CC2)cc1 (centres undefined)	.	0.3	-0.7	.	.	.
COc1ccccc1-c1n[nH]c(=S)o1	-2.1	0.2	-0.1	20.8	25.2	-0.4
COCC(=O)OC/C(O)=C(\C#N)c1nc2ccccc2[nH]1	-0.1	-0.2	0.7	10.3	-14.2	0.6
COc1ccc(-c2ccc(C#N)c(SCC(=O)NC3CC3)n2)cc1OC	1.1	0.1	0.1	0.6	-17.2	-0.5
COc1cc(NC(=O)c2cc(-c3ccc4c(c3)OCO4)on2)cc(OC)c1OC	8.8*	0.1	-0.1	15.3	.	0.7
COc1ccc([N+](=O)[O-])cc1C1NN=C(c2ccccc2O)S1 (centres undefined)	10.5*	0.0	-0.8	2.5	14.1	3.9
O=C(NCc1ccc(Cl)c(Cl)c1)c1cc(C2CCCCN2C(=O)c2ccccn2)on1 (centres undefined)	0.7	-0.1	0.1	3.9	-2.5	.
COc1ccc(CN(C)C(=O)[C@H]2O[C@@H](n3ccc(N)nc3=O)[C@H](O)[C@@H]2O)cc1OC	.	-0.2	-0.6	.	.	.
Nc1c(C(=O)Nc2ccc3c(c2)OCCO3)nnn1Cc1ccc(Br)cc1	8.4*	0.2	-0.4	2.0	-15.2	5.0
S=C(Nc1ccc(Cl)c(Cl)c1)NC1CCN(Cc2ccccc2)CC1	22.2*	0.0	0.6	3.9	11.0	20.9
SMILES	MC4R barr agon	aDG glyco act	TbMetRS inhib	MC4R antagonist	TAG inh	NTR1 ag
C=CCC[C@H](Cc1ccc(F)cc1)C(=O)OC[C@@H](Cc1c[nH]c2ccccc12)NC(=O)[C@H](CC=C)CC(=O)N(CCO)Cc1ccccc1	0.4	0.2	-0.2	19.8	56.5*	9.3
C=CCc1ccccc1OCC(O)CN1CCN(c2ccc(OC)cc2)CC1 (centres undefined)	8.7*	-0.2	0.2	22.2	.	2.7
CCOC(=O)C1CCCN(C(=O)c2sc(-c3ccccc3)nc2C)CC1 (centres undefined)	-1.1	0.3	-0.1	18.4	3.0	.
CCCCCn1c(=O)[nH]c2cc(C(=O)N3CCN(c4ccc(C(C)=O)cc4)CC3)ccc2c1=O	1.6	0.6	-0.9	-1.1	.	3.7
Cc1cccn2c(=O)c3cc(C(=O)NCCc4ccccc4)c(=N)n(Cc4ccco4)c3nc12	-0.3	0.9	0.1	-38.5	.	57.1*
CC1=C(C(=O)N2CCOCC2)CC(CC(=O)NCCCN(C)C)C(=O)N1CCCN1CCCC1=O (centres undefined)	.	-0.5	0.1	.	.	.
O=C(NC1CCCC1)N[C@@H]1CC[C@@H](CC(=O)N2CCOCC2)O[C@@H]1CO	.	0.0	-0.5	.	.	.
O=C(CSc1c2c(nc3cc(Cl)ccc13)CCCC2)NCCCN1CCOCC1	-1.8	0.1	-0.3	11.3	.	0.4
Cc1ccc(C(=O)N/C(=C\c2ccco2)C(=O)NCCN2CCOCC2)cc1C	8.4*	-0.3	0.0	-3.5	3.6	-1.0
O=c1c2ccccc2sn1-c1ccc(Cl)cc1Cl	0.4	0.1	0.9	-3.9	28.3	.
CCC1=NN(C(=O)CCc2ccccc2)C(O)(C(F)(F)F)C1 (centres undefined)	0.1	0.0	-0.2	-0.2	.	-1.0
O=C1ON=C(c2ccccc2)/C1=C/c1ccc(-c2ccccc2[N+](=O)[O-])o1	-1.4	-0.2	0.0	31.7*	.	.
O=C(NCc1ccccc1)C1=C[C@@H](c2csc3ccccc23)C[C@@H](OCCCCO)O1	.	.	.	.	.	4.1
CC1(Cc2ccc(Cl)s2)C(=O)Nc2c(Cl)ccc(Cl)c21 (centres undefined)	2.2	0.3	-0.2	3.3	-13.0	.
CC1CCN(S(=O)(=O)c2ccc(NC(=O)Cn3nnc(-c4ccccc4)n3)cc2)CC1	37.3*	-0.3	-0.4	-4.4	.	16.9
CC(C)CCNC(=O)NC(=O)CSc1nnc(-c2ccccc2Br)o1	8.4*	0.0	-0.1	8.9	.	5.8
CC1OC(CC(=O)O)CC2=C1C(=O)c1c(O)cccc1C2=O (centres undefined)	-2.9	-0.7	-0.1	40.4*	127.8	.
O=C1C=C(NCCc2cc(Br)c(O)c(Br)c2)C(=O)c2ncccc21	-2.8	0.5	0.5	-23.6	52.8*	.
Oc1[nH]c2ccccc2c1N=Nc1nc(Nc2ccccc2)nc(N2CCOCC2)n1	1.4	-0.6	0.2	28.5*	131.2	16.4
